Converted amounts (≈) assume the structure as drawn. Values belong to the compound of their own block, whether it stands above or below them.
How the values were obtained:
[1] = target: T1, Alkaline phosphatase, tissue-nonspecific isozyme (Homo sapiens, UniProt P05186); experiment: Inhibition of TNAP transfected in african green monkey COS1 cells by luminescent assay
T1 sequence (P05186 whole entry): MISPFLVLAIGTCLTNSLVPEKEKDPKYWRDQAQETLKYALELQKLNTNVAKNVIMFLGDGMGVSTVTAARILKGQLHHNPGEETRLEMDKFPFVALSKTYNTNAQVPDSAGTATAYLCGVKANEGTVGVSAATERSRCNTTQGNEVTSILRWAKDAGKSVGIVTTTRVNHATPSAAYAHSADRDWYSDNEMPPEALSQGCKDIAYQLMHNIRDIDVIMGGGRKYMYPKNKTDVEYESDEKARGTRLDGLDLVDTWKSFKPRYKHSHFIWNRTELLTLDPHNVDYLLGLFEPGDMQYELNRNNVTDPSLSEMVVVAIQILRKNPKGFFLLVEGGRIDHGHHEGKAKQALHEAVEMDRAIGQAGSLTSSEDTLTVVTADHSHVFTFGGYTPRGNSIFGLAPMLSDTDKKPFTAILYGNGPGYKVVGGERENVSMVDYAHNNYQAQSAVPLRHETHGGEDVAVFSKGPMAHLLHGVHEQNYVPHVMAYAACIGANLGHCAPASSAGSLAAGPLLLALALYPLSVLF

[2] = Metabolic stability in rat liver microsomes after 30 mins; assay type: ADME, Microsome; conditions: read-out: Stability
Procedure, shortened: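 Compounds incubated in triplicate with pooled rat liver microsomes plus NADPH at 37 °C for 30 min. Reported as percent remaining.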

[3] = Permeability by PAMPA assay; assay type: ADME
[4] = Metabolic stability in rat plasma after 30 mins; assay type: ADME, cell-free; conditions: read-out: Stability
Procedure, shortened: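 Compounds incubated in fresh rat plasma at 37 °C for 30 min. Reported as percent remaining.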

[5] = Solubility at pH 7.4 by direct UV method; assay type: physicochemical; conditions: buffer
Procedure, shortened: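 Direct UV kinetic solubility in aqueous buffer at pH 7.4, in duplicate. Samples held at room temperature for at least 18 h, then filtered to remove precipitate. UV absorbance (250-498 nm) compared with spectra of precipitation-free reference solutions.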

[6] = Cmax in rat at 4.13 mg/kg, sc; assay type: ADME, organism-based; set-up: dose 4.13 mg/kg, route subcutaneous; conditions: in vivo
Procedure, shortened: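 Rats dosed subcutaneously with 400 microliters of a […] solution (4.13 mg/kg) in 50% DMSO in normal saline. Blood drawn and frozen immediately, plasma kept at -20 °C. Compound quantified by LC-MS/MS (electrospray, C18 reverse-phase, water-acetonitrile gradient) against a 7-point calibration curve built from peak areas of serial dilutions.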

[7] = target: T2, Ectonucleotide pyrophosphatase/phosphodiesterase family member 1 (Homo sapiens) (UniProt P22413); experiment: Inhibition of NPP1; conditions: concentration not given here
T2 sequence (whole entry): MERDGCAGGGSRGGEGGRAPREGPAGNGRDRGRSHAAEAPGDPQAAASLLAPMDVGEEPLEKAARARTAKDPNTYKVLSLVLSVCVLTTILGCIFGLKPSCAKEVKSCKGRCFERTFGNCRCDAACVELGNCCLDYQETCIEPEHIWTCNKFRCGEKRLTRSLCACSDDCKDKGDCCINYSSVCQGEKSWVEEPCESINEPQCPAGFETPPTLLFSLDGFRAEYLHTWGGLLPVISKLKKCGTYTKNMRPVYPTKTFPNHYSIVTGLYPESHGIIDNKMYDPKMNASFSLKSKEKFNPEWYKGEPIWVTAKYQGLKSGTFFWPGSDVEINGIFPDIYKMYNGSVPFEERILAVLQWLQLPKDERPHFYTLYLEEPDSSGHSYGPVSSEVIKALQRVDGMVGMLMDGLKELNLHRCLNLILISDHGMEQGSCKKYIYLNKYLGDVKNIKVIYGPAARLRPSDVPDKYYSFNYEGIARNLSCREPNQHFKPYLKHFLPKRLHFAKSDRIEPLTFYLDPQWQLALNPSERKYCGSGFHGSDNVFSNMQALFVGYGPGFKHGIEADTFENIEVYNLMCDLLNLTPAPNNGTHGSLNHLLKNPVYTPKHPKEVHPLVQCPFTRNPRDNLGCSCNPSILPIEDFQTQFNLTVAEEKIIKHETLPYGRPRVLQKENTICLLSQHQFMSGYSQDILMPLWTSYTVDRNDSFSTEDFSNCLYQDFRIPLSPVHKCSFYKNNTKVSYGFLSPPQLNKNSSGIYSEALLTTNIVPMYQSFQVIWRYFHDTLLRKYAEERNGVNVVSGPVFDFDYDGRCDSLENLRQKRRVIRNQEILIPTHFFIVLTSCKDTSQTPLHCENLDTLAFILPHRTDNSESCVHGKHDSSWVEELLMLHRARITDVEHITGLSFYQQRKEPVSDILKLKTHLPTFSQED
Procedure, shortened: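 NPP1 activity with 5 mM pNP-TMP in 50 mM Tris pH 7.4 or 100 mM Tris pH 8.9 with 2 mM MgCl2 at 37 °C. Reaction started with enzyme and stopped with 1 M NaOH at set times. p-Nitrophenolate read at 410 nm, in triplicate, with no-enzyme controls. Inhibitor tested at 10 μM final.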

[8] = target: T3, Phosphoethanolamine/phosphocholine phosphatase (Homo sapiens) (UniProt Q8TCT1); experiment: Inhibition of PHOSPHO1 assessed as inorganic phosphate release; conditions: concentration not given here
T3 sequence (whole entry): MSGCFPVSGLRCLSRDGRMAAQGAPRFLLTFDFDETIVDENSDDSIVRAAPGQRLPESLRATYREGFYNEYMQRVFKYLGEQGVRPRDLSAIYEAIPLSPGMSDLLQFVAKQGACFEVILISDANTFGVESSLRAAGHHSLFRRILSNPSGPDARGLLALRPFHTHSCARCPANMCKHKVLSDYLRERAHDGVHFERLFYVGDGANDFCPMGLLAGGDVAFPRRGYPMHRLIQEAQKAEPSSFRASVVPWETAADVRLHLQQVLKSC

[9] = target: Intestinal-type alkaline phosphatase (Homo sapiens, UniProt P09923); experiment: Inhibition of IAP by luminescent assay
Sequence of Intestinal-type alkaline phosphatase (P09923 whole entry): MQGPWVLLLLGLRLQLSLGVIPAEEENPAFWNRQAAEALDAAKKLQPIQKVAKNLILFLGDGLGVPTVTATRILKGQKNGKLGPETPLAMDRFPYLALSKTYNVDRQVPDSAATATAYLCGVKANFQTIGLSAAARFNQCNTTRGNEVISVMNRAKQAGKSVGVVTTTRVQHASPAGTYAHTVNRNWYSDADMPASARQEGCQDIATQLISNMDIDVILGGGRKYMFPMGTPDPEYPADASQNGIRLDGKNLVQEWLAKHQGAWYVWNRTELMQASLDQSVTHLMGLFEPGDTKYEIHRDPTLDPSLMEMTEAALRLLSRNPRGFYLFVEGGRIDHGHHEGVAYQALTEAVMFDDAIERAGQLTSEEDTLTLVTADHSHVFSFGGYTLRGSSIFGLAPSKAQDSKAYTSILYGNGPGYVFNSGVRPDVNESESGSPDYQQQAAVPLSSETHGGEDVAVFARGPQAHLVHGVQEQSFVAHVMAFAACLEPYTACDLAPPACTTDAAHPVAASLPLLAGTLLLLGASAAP

SMILES: COc1ccc(OC)c(S(=O)(=O)Nc2ccc3ccccc3c2)c1
IC50 [1]: > 10000 nM

SMILES: COc1ccc(OC)c(S(=O)(=O)Nc2ccc3ncccc3c2)c1
IC50 [1]: > 10000 nM

SMILES: COc1ccc(C)cc1S(=O)(=O)Nc1cccnc1
IC50 [1]: 1850 nM | remaining at 0.5 h [2]: 39% | permeability [3]: 83% | remaining at 0.5 h [4]: 98% | solubility kinetic [5]: 28.5 µg/mL (≈ 102 µM)

SMILES: COc1cccc(S(=O)(=O)Nc2cnc3ccccc3c2)c1
IC50 [1]: > 10000 nM

SMILES: COc1cc([N+](=O)[O-])ccc1S(=O)(=O)Nc1cccnc1
IC50 [1]: 3160 nM | remaining at 0.5 h [2]: 68% | permeability [3]: 51% | remaining at 0.5 h [4]: 99% | solubility kinetic [5]: 1.1 µg/mL (≈ 3.56 µM)

SMILES: COc1ccc(Br)cc1S(=O)(=O)Nc1cnc2ccccc2c1
remaining at 0.5 h [2]: 49% | permeability [3]: 54% | remaining at 0.5 h [4]: 66% | solubility kinetic [5]: 37.9 µg/mL (≈ 96.4 µM)

SMILES: COc1cc(S(=O)(=O)Nc2cccnc2)c(OC)cc1C
IC50 [1]: 1490 nM

SMILES: COc1ccc(OC)c(NS(=O)(=O)c2cnc3ccccc3c2)c1
IC50 [1]: > 10000 nM

SMILES: COc1cc(C)c(C)cc1S(=O)(=O)Nc1cccnc1
IC50 [1]: 1680 nM

SMILES: COc1ccc(OC)c(S(=O)(=O)Nc2cnc3ccccc3c2)c1
remaining at 0.5 h [2]: 78% | Cmax [6]: 1500 ng/mL | permeability [3]: 58% | inhibition [7]: < 9.5% | remaining at 0.5 h [4]: 97% | inhibition [8]: < 7.4% | solubility kinetic [5]: 138 µg/mL (≈ 401 µM) | IC50 [9]: > 100000 nM

SMILES: COc1cc(S(=O)(=O)Nc2cccnc2)c(OC)cc1Br
IC50 [1]: 1550 nM

SMILES: COc1ccc(OC)c(CNc2cnc3ccccc3c2)c1
IC50 [1]: > 10000 nM

Continued, values first:

IC50 [1]: 510 nM
SMILES: COc1cc(C)c(Cl)cc1S(=O)(=O)Nc1cccnc1

IC50 [1]: 690 nM
SMILES: CCOc1cc(C)c(Cl)cc1S(=O)(=O)Nc1cccnc1

IC50 [1]: 1130 nM
SMILES: COc1cc(S(=O)(=O)Nc2cccnc2)c(OC)cc1Cl

IC50 [1]: 650 nM | remaining at 0.5 h [2]: 48% | permeability [3]: 7% | remaining at 0.5 h [4]: 91% | solubility kinetic [5]: 71.6 µg/mL (≈ 218 µM)
SMILES: COc1ccc(C)cc1S(=O)(=O)Nc1cnc2ccccc2c1

IC50 [1]: 1130 nM
SMILES: CCOc1ccc(C)cc1S(=O)(=O)Nc1cccnc1

IC50 [1]: 540 nM
SMILES: CCOc1ccc(Cl)cc1S(=O)(=O)Nc1cccnc1

IC50 [1]: 1060 nM
SMILES: COc1ccc(OC)c(S(=O)(=O)Nc2cccnc2)c1

IC50 [1]: 1290 nM
SMILES: COc1ccc(F)cc1S(=O)(=O)Nc1cccnc1

IC50 [1]: 740 nM | remaining at 0.5 h [2]: 56% | permeability [3]: 11% | remaining at 0.5 h [4]: 96% | solubility kinetic [5]: 178 µg/mL (≈ 495 µM)
SMILES: COc1cc([N+](=O)[O-])ccc1S(=O)(=O)Nc1cnc2ccccc2c1

— ChEMBL document CHEMBL1154612, “Discovery and validation of a series of aryl sulfonamides as selective inhibitors of tissue-nonspecific alkaline phosphatase (TNAP)” (J Med Chem, 2009)
